Results from ChEMBL document CHEMBL1153378, “Synthesis and evaluation of myxochelin analogues as antimetastatic agents” (Bioorg Med Chem, 2009).
pIC50: −log10 of the molar value. Activity calls are given as the source filed them. The calls are words filed in the database; no cut-off is given here.

Experiments:
[1] = Antiinvasive activity against mouse 26-L5 cells assessed as inhibition of cell invasion at 2.5 uM by Matrigel assay; assay type: functional
[2] = Antiinvasive activity against mouse 26-L5 cells assessed as inhibition of cell invasion by Matrigel assay; assay type: functional, cell-based
[3] = Cytotoxicity against mouse 26-L5 cells after 24 hrs; assay type: functional, cell-based
Summary of the method: (§1)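 Murine colon 26-L5 carcinoma cells at 1 × 10⁴ cells/well in RPMI with 10% FCS and L-glutamine, exposed to test compound at various concentrations (DMSO solutions) for 24 h. Wells PBS-washed, crystal violet stain 30 min, dye extracted with 30% acetic acid, absorbance read at 590 nm. Mean ± SD; Student's two-tailed t-test vs control.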

[4] = Cytotoxicity against mouse 26-L5 cells at 7.5 uM after 24 hrs; assay type: functional; summary of the method: as §1
[5] = molecular target: 72 kDa type IV collagenase (Mus musculus) (UniProt P33434); assay: Inhibition of MMP2 in mouse 26-L5 cells at 2.5 uM by gelatin based zymography assay; assay type: cell-based
Chain of 72 kDa type IV collagenase (Mus musculus) (P33434 whole entry): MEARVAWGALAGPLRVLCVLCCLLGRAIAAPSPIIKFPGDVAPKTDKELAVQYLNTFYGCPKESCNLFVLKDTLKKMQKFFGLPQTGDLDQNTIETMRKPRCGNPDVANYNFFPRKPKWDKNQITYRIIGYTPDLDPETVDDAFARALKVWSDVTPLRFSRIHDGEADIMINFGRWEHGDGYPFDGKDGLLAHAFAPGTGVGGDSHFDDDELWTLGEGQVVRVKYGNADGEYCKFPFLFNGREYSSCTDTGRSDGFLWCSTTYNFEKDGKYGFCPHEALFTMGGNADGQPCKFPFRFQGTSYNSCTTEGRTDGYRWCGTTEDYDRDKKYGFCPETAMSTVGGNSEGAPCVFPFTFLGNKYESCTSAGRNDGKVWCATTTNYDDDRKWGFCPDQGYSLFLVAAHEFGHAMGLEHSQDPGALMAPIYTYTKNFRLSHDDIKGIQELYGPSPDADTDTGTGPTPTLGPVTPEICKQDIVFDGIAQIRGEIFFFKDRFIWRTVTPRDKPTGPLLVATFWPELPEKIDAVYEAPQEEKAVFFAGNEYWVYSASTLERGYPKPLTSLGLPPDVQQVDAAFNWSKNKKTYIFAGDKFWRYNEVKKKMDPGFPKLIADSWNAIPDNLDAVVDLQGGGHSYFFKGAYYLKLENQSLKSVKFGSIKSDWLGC
Summary of the method: (§2)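 Gelatin zymography: conditioned medium of colon 26-L5 cells run non-reducing on 10% SDS–PAGE with 0.1% gelatin. Gels rinsed twice 1 h at room temperature (50 mM Tris–HCl, 2.5% Triton X-100, 5 mM CaCl₂, 0.05% NaN₃), strips incubated 24 h at 37 °C in reaction buffer with test compound at various concentrations, then Coomassie stained. Mean ± SD, two-tailed t-test.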

[6] = molecular target: Matrix metalloproteinase-9 (Mus musculus) (UniProt P41245); assay: Inhibition of MMP9 in mouse 26-L5 cells at 2.5 uM by gelatin based zymography assay; assay type: cell-based; summary of the method: as §2
Chain of Matrix metalloproteinase-9 (Mus musculus) (P41245 whole entry): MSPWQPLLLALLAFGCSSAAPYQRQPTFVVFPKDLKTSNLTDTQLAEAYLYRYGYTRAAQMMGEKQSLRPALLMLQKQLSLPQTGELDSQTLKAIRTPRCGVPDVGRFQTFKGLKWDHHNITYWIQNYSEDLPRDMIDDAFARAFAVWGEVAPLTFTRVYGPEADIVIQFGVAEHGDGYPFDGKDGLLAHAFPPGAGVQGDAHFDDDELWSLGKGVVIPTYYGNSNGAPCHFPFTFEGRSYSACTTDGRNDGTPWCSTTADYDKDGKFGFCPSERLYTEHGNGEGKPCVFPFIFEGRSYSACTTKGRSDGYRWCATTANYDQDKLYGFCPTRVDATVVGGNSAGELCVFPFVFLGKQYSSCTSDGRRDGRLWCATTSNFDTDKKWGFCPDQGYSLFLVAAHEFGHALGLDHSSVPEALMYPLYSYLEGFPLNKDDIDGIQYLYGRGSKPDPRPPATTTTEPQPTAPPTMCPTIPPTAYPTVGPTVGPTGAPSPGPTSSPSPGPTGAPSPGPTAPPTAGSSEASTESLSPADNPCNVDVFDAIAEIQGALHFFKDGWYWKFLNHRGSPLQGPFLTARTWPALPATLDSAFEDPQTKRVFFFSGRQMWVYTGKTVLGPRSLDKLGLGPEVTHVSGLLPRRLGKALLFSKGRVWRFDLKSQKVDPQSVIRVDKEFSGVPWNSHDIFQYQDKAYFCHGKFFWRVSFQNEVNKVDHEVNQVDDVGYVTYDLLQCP

Mus musculus [7] = species on record: Mus musculus; assay: Inhibition of mouse 26-L5 cells adhesion to extracellular matrix proteins at 2.5 uM after 24 hrs by crystal violet assay; assay type: functional
Summary of the method: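 Colon 26-L5 cells pre-treated with compound 24 h at 37 °C, 5% CO₂, then resuspended in RPMI/10% FCS/L-glutamine and seeded at 4 × 10⁴ cells/well on fibronectin- or Matrigel-coated wells. Attachment 1 h at 37 °C; non-adherent cells aspirated; adherent cells fixed in 20% formalin 4 °C 1 h, crystal violet stained 30 min. Mean ± SD, two-tailed t-test.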

Mus musculus [8] = species on record: Mus musculus; assay: Inhibition of cell migration of mouse 26-L5 cells at 2.5 uM by Matrigel assay; assay type: functional
[9] = molecular target: 72 kDa type IV collagenase (Mus musculus) (UniProt P33434); assay: Inhibition of MMP2 in mouse 26-L5 cells at 0.25 uM by gelatin based zymography assay; assay type: cell-based; summary of the method: as §2
[10] = Antimetastatic activity against mouse 26-L5 cells xenografted BALB/c mouse assessed as inhibition of lung tumor metastasis at 50 mg/kg, ip dosed once daily for 14 days; assay type: functional; details: 336 h, route intraperitoneal
Summary of the method: (§3)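 BALB/c mice injected iv via tail vein with colon 26-L5 cells in cold PBS; compound given ip at 50 mg/kg (1 mg/mouse in 200 µL PBS); controls received 200 µL PBS. Body weight followed; mice killed 14 days after inoculation, lungs fixed in Bouin's solution, surface colonies counted under dissecting microscope. Student's two-tailed t-test.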

Mus musculus [11] = assay: Toxicity in mouse 26-L5 cells xenografted BALB/c mouse assessed as body weight loss at 50 mg/kg, ip dosed once daily for 14 days; assay type: organism-based; design: dose 50 mg/kg, route intraperitoneal; details: in vivo, 336 h; summary of the method: as §3
[12] = molecular target: Matrix metalloproteinase-9 (Mus musculus) (UniProt P41245); assay: Inhibition of MMP9 in mouse 26-L5 cells at 0.25 uM by gelatin based zymography assay; assay type: cell-based; summary of the method: as §2
[13] = Cytotoxicity against mouse 26-L5 cells at 5.6 uM after 24 hrs; assay type: functional; summary of the method: as §1

SMILES	pIC50 [2]	inhibition at 2.5 µM [1]	pIC50 [3]	inhibition at 7.5 µM [4]	further results
N#C[C@H](CCCCNC(=O)c1cccc(O)c1O)NC(=O)c1cccc(O)c1O	< 5.60	45%	5.12	–	–
COC(=O)[C@H](CCNC(=O)c1cccc(O)c1O)NC(=O)c1cccc(O)c1O	< 5.60	40%	< 5.12	13%	–
COC(=O)[C@H](CCCNC(=O)c1cccc(O)c1O)NC(=O)c1cccc(O)c1O	5.60	–	< 5.12	45%	–
O=C(NCCCCCNC(=O)c1cccc(O)c1O)c1cccc(O)c1O	< 5.60	45%	5.57	–	–
COC(=O)[C@H](CCCCNC(=O)c1ccccc1)NC(=O)c1cccc(O)c1O	< 5.60	0%	< 5.12	0%	–
COC(=O)[C@H](CCCCNC(=O)c1cccc(OC)c1OC)NC(=O)c1cccc(OC)c1OC	< 5.60	25%	< 5.12	0%	–
NC(=O)[C@H](CCCCNC(=O)c1cccc(O)c1O)NC(=O)c1ccccc1	6.59	–	< 5.12	0%	–
COC(=O)[C@H](CCCCNC(=O)c1cccc(O)c1O)NC(C)=O	5.62	–	< 5.12	0%	–
COC(=O)[C@H](CCCCNC(=O)c1cccc(O)c1O)NC(=O)c1ccccc1	6.00	–	< 5.12	0%	–

More lines, main results first:

pIC50 [2]	SMILES	inhibition at 2.5 µM [1]	pIC50 [3]	inhibition at 7.5 µM [4]	further results
6.01	O=C(NCCCC[C@H](NC(=O)c1cccc(O)c1O)C(=O)NO)c1cccc(O)c1O	–	< 5.12	0%	–
6.23	O=C(NCCCC[C@@H](CO)NC(=O)c1cccc(O)c1O)c1cccc(O)c1O	–	< 5.12	20%	inhibition [5]: 35%; inhibition [6]: 39%; inhibition (Mus musculus [7]): inactive; inhibition (Mus musculus [8]): inactive
5.82	COC(=O)[C@H](CCCCNC(=O)c1cccc(O)c1O)NC(=O)c1cccc(O)c1O	–	< 5.12	10%	–
5.77	COC(=O)[C@H](CCCCCNC(=O)c1cccc(O)c1O)NC(=O)c1cccc(O)c1O	–	5.80	–	–
7.04	NC(=O)[C@H](CCCCNC(=O)c1cccc(O)c1O)NC(=O)c1cccc(O)c1O	–	< 5.12	0%	inhibition [9]: 44%; inhibition in vivo at 50 mg/kg [10]: 35%; Activity (Mus musculus [11]): Non-toxic; inhibition (Mus musculus [7]): inactive; inhibition [12]: 33%; inhibition (Mus musculus [8]): inactive
6.28	O=C(NCCCC[C@@H](CNC(=O)c1cccc(O)c1O)NC(=O)c1cccc(O)c1O)c1cccc(O)c1O	–	< 5.25	–	inhibition at 5.6 µM [13]: 0%
5.66	O=C(NCCCC[C@H](CO)NC(=O)c1cccc(O)c1O)c1cccc(O)c1O	–	< 5.12	30%	–
< 5.60	O=C(NCCCC[C@H](NC(=O)c1cccc(O)c1O)C(=O)O)c1cccc(O)c1O	30%	< 5.12	0%	–
6.14	NC[C@H](CCCCNC(=O)c1cccc(O)c1O)NC(=O)c1cccc(O)c1O	–	< 5.12	40%	–
